# Data reported in ChEMBL document CHEMBL1275475, “Potent in vitro activity of tomopenem (CS-023) against methicillin-resistant Staphylococcus aureus and Pseudomonas aeruginosa” (Antimicrob Agents Chemother, 2008).
# Assays:
# [1] = test system: Pseudomonas aeruginosa; assay: Antibacterial activity against Pseudomonas aeruginosa N091 by broth microdilution method; format: functional
# In short: (§1)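 Standard broth microdilution in cation-adjusted Mueller-Hinton broth (25 mg Ca2+ and 12.5 mg Mg2+ per liter), inoculum 4×10^5 CFU/ml, against P. aeruginosa PAO1 or its laboratory mutants with defined resistance mechanisms. MIC was the lowest concentration completely inhibiting […] growth in wells. Determinations were done in duplicate.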
# [2] = test system: Pseudomonas aeruginosa; assay: Ratio of MIC for Pseudomonas aeruginosa N045 to MIC for Pseudomonas aeruginosa PAO1; format: functional
# In short: (§2)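 MICs were measured for PAO1-derived resistance mutants and the parent PAO1 by broth microdilution in cation-adjusted Mueller-Hinton broth (25 mg/liter Ca2+, 12.5 mg/liter Mg2+), inoculum 4×10^5 CFU/ml, in duplicate. MIC was the lowest concentration with complete growth inhibition. The ratio is the mutant MIC divided by the PAO1 MIC.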
# [3] = test system: Pseudomonas aeruginosa; assay: Ratio of MIC for Pseudomonas aeruginosa OCR1 to MIC for Pseudomonas aeruginosa PAO1; format: functional; in short: as §2
# [4] = test system: Pseudomonas aeruginosa; assay: Antibacterial activity against Pseudomonas aeruginosa PAO1 by broth microdilution method; format: functional; in short: as §1
# [5] = test system: Pseudomonas aeruginosa; assay: Antibacterial activity against OprD-deficient Pseudomonas aeruginosa MR08 by broth microdilution method; format: functional; in short: as §1
# [6] = test system: Pseudomonas aeruginosa; assay: Ratio of MIC for Pseudomonas aeruginosa MR08 to MIC for Pseudomonas aeruginosa PAO1; format: functional; in short: as §2
# [7] = test system: Pseudomonas aeruginosa; assay: Antibacterial activity against Pseudomonas aeruginosa COR6 expressing MexC-MexD-OprJ gene by broth microdilution method; format: functional; in short: as §1
# [8] = test system: Pseudomonas aeruginosa; assay: Ratio of MIC for Pseudomonas aeruginosa N043 to MIC for Pseudomonas aeruginosa PAO1; format: functional; in short: as §2
# [9] = test system: Pseudomonas aeruginosa; assay: Antibacterial activity against Pseudomonas aeruginosa N092 expressing MexE-MexF-OprN gene and OprD mutant gene and harboring nfxC mutant gene by broth microdilution method
# [10] = test system: Pseudomonas aeruginosa; assay: Antibacterial activity against MexA-MexB-OprM-overproducing Pseudomonas aeruginosa OCR1 by broth microdilution method; format: functional; in short: as §1
# [11] = test system: Pseudomonas aeruginosa; assay: Ratio of MIC for Pseudomonas aeruginosa N044 to MIC for Pseudomonas aeruginosa PAO1; format: functional; in short: as §2
# [12] = test system: Pseudomonas aeruginosa; assay: Antibacterial activity against beta-lactamase-overproducing Pseudomonas aeruginosa N043 by broth microdilution method; format: functional; in short: as §1
# [13] = test system: Pseudomonas aeruginosa; assay: Antibacterial activity against beta-lactamase and MexA-MexB-OprM-overproducing Pseudomonas aeruginosa N045 by broth microdilution method; format: functional
# In short: (§3)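 Broth microdilution in cation-adjusted Mueller-Hinton broth (25 mg Ca2+ and 12.5 mg Mg2+ per liter), inoculum 4×10^5 CFU/ml. MIC was the lowest concentration completely inhibiting visible growth in wells. European clinical isolates were tested with S. aureus ATCC 29213 and P. aeruginosa ATCC 27853 as quality controls. PAO1-derived mutants were run in duplicate.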
# [14] = test system: Pseudomonas aeruginosa; assay: Ratio of MIC for Pseudomonas aeruginosa COR6 to MIC for Pseudomonas aeruginosa PAO1; format: functional; in short: as §2
# [15] = test system: Pseudomonas aeruginosa; assay: Antibacterial activity against beta-lactamase-overproducing and OprD-deficient Pseudomonas aeruginosa N044 by broth microdilution method; format: functional; in short: as §1
# [16] = test system: Pseudomonas aeruginosa; assay: Ratio of MIC for Pseudomonas aeruginosa N092 to MIC for Pseudomonas aeruginosa PAO1; format: functional; in short: as §2
# [17] = test system: Pseudomonas aeruginosa; assay: Ratio of MIC for Pseudomonas aeruginosa N041 to MIC for Pseudomonas aeruginosa PAO1; format: functional; in short: as §2
# [18] = test system: Pseudomonas aeruginosa; assay: Antibacterial activity against MexA-MexB-OprM-overproducing and OprD-deficient Pseudomonas aeruginosa N041 by broth microdilution method; format: functional; in short: as §1
# [19] = test system: Pseudomonas aeruginosa; assay: Antibacterial activity against imipenem-resistant Pseudomonas aeruginosa clinical isolates by broth microdilution method; format: functional
# In short: (§4)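 Standard broth microdilution in cation-adjusted Mueller-Hinton broth (25 mg Ca2+ and 12.5 mg Mg2+ per liter), inoculum 4×10^5 CFU/ml. MIC is the lowest concentration completely inhibiting […] growth in wells. […] P. aeruginosa ATCC 27853 serves as QC strain.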
# [20] = test system: Staphylococcus aureus; assay: Antibacterial activity against methicillin-resistant Staphylococcus aureus by broth microdilution method; format: functional
# In short: (§5)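 Standard broth microdilution in cation-adjusted Mueller-Hinton broth (25 mg Ca2+ and 12.5 mg Mg2+ per liter), inoculum 4×10^5 CFU/ml. Isolates were 60 German MRSA clinical strains, and penicillinase-plasmid-cured MRSA 123-1 and 12386-1. QC strain was S. aureus ATCC 29213.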
# [21] = biological target: T1, MecA (Staphylococcus aureus, UniProt Q7DHH4); assay: Binding affinity to PBP2a in methicillin-resistant Staphylococcus aureus 123-1 by [14C]benzylpenicillin labelled competitive assay
# T1 sequence (Q7DHH4 whole entry): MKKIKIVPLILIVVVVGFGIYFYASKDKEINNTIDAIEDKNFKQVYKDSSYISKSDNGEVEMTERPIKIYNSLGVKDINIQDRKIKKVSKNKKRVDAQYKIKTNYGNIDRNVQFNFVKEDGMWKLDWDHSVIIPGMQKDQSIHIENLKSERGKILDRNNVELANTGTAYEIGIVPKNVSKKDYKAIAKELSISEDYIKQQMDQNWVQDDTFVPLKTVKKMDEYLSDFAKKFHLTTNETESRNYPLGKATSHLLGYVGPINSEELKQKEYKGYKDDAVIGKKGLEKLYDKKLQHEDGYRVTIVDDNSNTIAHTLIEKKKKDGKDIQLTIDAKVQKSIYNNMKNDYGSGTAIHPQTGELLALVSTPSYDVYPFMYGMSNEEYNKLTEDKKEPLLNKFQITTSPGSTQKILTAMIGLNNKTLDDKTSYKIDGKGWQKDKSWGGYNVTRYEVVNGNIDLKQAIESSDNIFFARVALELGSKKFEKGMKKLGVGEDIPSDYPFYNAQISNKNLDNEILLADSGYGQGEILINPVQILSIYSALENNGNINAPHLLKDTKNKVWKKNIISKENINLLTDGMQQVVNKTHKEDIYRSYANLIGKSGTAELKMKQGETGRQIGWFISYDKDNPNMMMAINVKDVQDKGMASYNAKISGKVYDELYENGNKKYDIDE
# In short: (§6)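 Competition against [14C]benzylpenicillin. Membranes came from penicillinase-plasmid-cured MRSA lysed with lysostaphin (100 μg/ml), DNase (1 μg/ml) and sonication in 50 mM sodium phosphate, 10 mM MgCl2, pH 7.0. They were collected at 5,000 × g for 10 min, then 100,000 × g for 60 min, at final 8 mg/ml protein. Compound was added for 30 min, then label for 30 min, at 37°C. IC50 for 50% label-binding inhibition to PBP 2a was read by imaging analyzer.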
# [22] = test system: Staphylococcus aureus; assay: Antibacterial activity against methicillin-resistant Staphylococcus aureus 12386-1 expressing PBP 2a by broth microdilution method; format: functional; in short: as §5
# [23] = test system: Staphylococcus aureus; assay: Antibacterial activity against methicillin-resistant Staphylococcus aureus 123-1 expressing PBP 2a by broth microdilution method; format: functional; in short: as §5
# [24] = biological target: T1, MecA; assay: Binding affinity to PBP2a in methicillin-resistant Staphylococcus aureus 12386-1 by [14C]benzylpenicillin labelled competitive assay; in short: as §6
# [25] = test system: Pseudomonas aeruginosa; assay: Antibacterial activity against Pseudomonas aeruginosa clinical isolates by broth microdilution method; format: functional; in short: as §3
# [26] = test system: Pseudomonas aeruginosa; assay: Antibacterial activity against meropenem-resistant Pseudomonas aeruginosa clinical isolates by broth microdilution method; format: functional; in short: as §4
SMILES,MIC [1],Ratio [2],Ratio [3],MIC [4],MIC [5],Ratio [6],MIC [7],Ratio [8],MIC [9],MIC [10],Ratio [11],MIC [12],MIC [13],Ratio [14],MIC [15],Ratio [16],Ratio [17],MIC [18],MIC50 [20],MIC90 [20],other results
NCC[C@H](O)C(=O)N[C@@H]1C[C@H](N)[C@@H](O[C@H]2O[C@H](CN)[C@@H](O)[C@H](O)[C@H]2O)[C@H](O)[C@H]1O[C@H]1O[C@H](CO)[C@@H](O)[C@H](N)[C@H]1O [AMIKACIN],4 µg/mL,2,1,4 µg/mL,4 µg/mL,1,0.5 µg/mL,2,2 µg/mL,4 µg/mL,2,8 µg/mL,8 µg/mL,0.125,8 µg/mL,0.5,1,4 µg/mL,–,–,–
CC(C)(O/N=C(\C(=O)N[C@@H]1C(=O)N2C(C(=O)[O-])=C(C[n+]3ccccc3)CS[C@H]12)c1csc(N)n1)C(=O)O [CEFTAZIDIME],2 µg/mL,64,4,2 µg/mL,2 µg/mL,1,1 µg/mL,64,1 µg/mL,8 µg/mL,64,128 µg/mL,128 µg/mL,0.5,128 µg/mL,0.5,4,8 µg/mL,–,–,–
C[C@@H](O)[C@H]1C(=O)N2C(C(=O)O)=C(SCCNC=N)C[C@H]12 [IMIPENEM ANHYDROUS],1 µg/mL,–,–,1 µg/mL,16 µg/mL,–,0.5 µg/mL,–,4 µg/mL,1 µg/mL,–,1 µg/mL,1 µg/mL,–,32 µg/mL,–,–,8 µg/mL,4 µg/mL,> 32 µg/mL,MIC [19]: ≥ 16 µg/mL; IC50 [21]: 568 µM; MIC [22]: 16 µg/mL; MIC [23]: 32 µg/mL; IC50 [24]: 254 µM; MIC50 [25]: 2 µg/mL; MIC90 [25]: 32 µg/mL
C[C@H]1COc2c(N3CCN(C)CC3)c(F)cc3c(=O)c(C(=O)O)cn1c23.C[C@H]1COc2c(N3CCN(C)CC3)c(F)cc3c(=O)c(C(=O)O)cn1c23.O [LEVOFLOXACIN],0.5 µg/mL,–,–,0.5 µg/mL,0.5 µg/mL,–,8 µg/mL,–,8 µg/mL,–,–,0.25 µg/mL,–,–,0.25 µg/mL,–,–,–,–,–,–
C[C@@H](O)[C@H]1C(=O)N2C(C(=O)O)=C(S[C@@H]3CN[C@H](C(=O)N(C)C)C3)[C@H](C)[C@H]12 [MEROPENEM],0.5 µg/mL,4,4,0.5 µg/mL,4 µg/mL,8,0.5 µg/mL,2,1 µg/mL,2 µg/mL,32,1 µg/mL,2 µg/mL,1,16 µg/mL,2,32,16 µg/mL,8 µg/mL,32 µg/mL,IC50 [21]: 339 µM; MIC [26]: ≥ 16 µg/mL; MIC [22]: 16 µg/mL; MIC [23]: 32 µg/mL; IC50 [24]: 138 µM; MIC50 [25]: 1 µg/mL; MIC90 [25]: 16 µg/mL
C[C@@H](O)[C@H]1C(=O)N2C(C(=O)O)=C(S[C@H]3C[C@@H](C(=O)N4CC[C@H](NC(=O)CNC(=N)N)C4)N(C)C3)[C@H](C)[C@H]12 [TOMOPENEM],0.25 µg/mL,4,2,0.25 µg/mL,1 µg/mL,4,0.25 µg/mL,2,0.5 µg/mL,0.5 µg/mL,32,0.5 µg/mL,1 µg/mL,1,8 µg/mL,2,8,2 µg/mL,4 µg/mL,8 µg/mL,IC50 [21]: 9.86 µM; MIC [22]: 8 µg/mL; MIC [23]: 8 µg/mL; IC50 [24]: 5.39 µM; MIC50 [25]: 0.5 µg/mL; MIC90 [25]: 4 µg/mL
